Measured values collected from several papers.
Lines come from different studies, so protocols differ.
Target: Wee1-like protein kinase (WEE1, Homo sapiens, UniProt P30291)

Compound | observed | mode | method | tested at | endpoint | result
CC(C)(C)c1nc2c(s1)c1nc(N)ncc1c1ccc(NS(=O)(=O)c3c(F)cccc3F)c(F)c12 | enzyme activity | inhibitor | radiometric | 1 µM | remaining activity | 87%
O=C(Nc1cnn(-c2csc(C(=O)NC3COC3)c2)c1)Nc1ccccc1Cl | enzyme activity | inhibitor | – | 5 µM | remaining activity | 124%
N#CCCc1ccc2c(c1)-c1[nH]c3ccc([N+](=O)[O-])cc3c1CC(=O)N2 | cell-free assay | – | – | 0.5 µM | remaining signal | 100%
CN(c1nccc(-c2cnn3ncccc23)n1)C1CC1 | binding | – | – | 1 µM | remaining binding | 100%
Cc1ccc(NC(=O)c2ccc(C)c(C(F)(F)F)c2)cc1C#Cc1nn(C2CCC(O)CC2)c2ncnc(N)c12 (stereo not shown) | cell-free assay | – | – | 10 µM | remaining signal | 95%
O=C1Nc2ccc(Cl)cc2C1=Cc1cc(Cl)c(O)c(Cl)c1 | cell-free assay | – | – | 0.5 µM | remaining signal | 79.1%
Cc1ccc(C(=O)NCc2ccsc2)cc1C#Cc1cn(C(C)C)c2ncnc(N)c12 | enzyme activity | inhibitor | – | 1 µM | activity vs control | 103%
Cc1cnc(NC2CCOCC2)nc1-n1cnc(C(=O)NC(CN)c2cc(F)cc(Cl)c2)c1 (stereo not shown) | enzyme activity | inhibitor | radiometric | 1 µM | remaining activity | 101%
Nc1cnc(N2CCc3cc(S(=O)(=O)Nc4c(F)cc(Cl)cc4F)cc(N4CCCC4=O)c32)nc1 | cell-free assay | – | competition with immobilised ligand | 1 µM | remaining binding | 72%
COc1cc2c(Nc3ccc(Br)cc3F)ncnc2cc1OCC1CCN(C)CC1 | cell-free assay | – | – | 0.5 µM | remaining signal | 95.1%
N#Cc1ccc(Nc2ccc3[nH]c(=O)[nH]c3c2)c(Cl)c1 | cell-free assay | – | competition with immobilised ligand | 1 µM | remaining binding | 87%
CN1CC(Oc2cnc(C#N)cc2-c2ccn3nc(NC(=O)C4CC4)cc3c2)C1 | enzyme activity | inhibitor | – | 1 µM | inhibition | 2%
Cc1c(C(=O)O)cc(-c2ccc(C3CCNCC3)cc2)c2ccc(-c3ccc(C(F)(F)F)cc3)cc12 | binding | – | competition with immobilised ligand | 1 µM | remaining binding | 80%
COc1cc2ncnc(Nc3ccc(F)c(Cl)c3)c2cc1OCCCN1CCOCC1 | cell-free assay | – | – | 0.5 µM | remaining signal | 93.8%
CC(=O)N1CCC(c2ccc(C(=O)NC3=NCCN3)cc2C(F)(F)F)CC1 | cell-free assay | – | competition with immobilised ligand | 1 µM | remaining binding | 100%
Cc1ccc(C(=O)Nc2ccc(CN3CCN(C)CC3)c(C(F)(F)F)c2)cc1C#Cc1cnc2cccnn12 | enzyme activity | inhibitor | – | 23.5 nM | remaining activity | 100%
